NALP1 yeast inh: NALP1 inhibition; S. cerevisiae NALP1/ASC/caspase-1 growth, X-gal OD620, 72 h; inhibition, % at 10 µM; hit rate 0.61% among 280,000; in the data active means inhibition mostly above about 24%, no sharp cut-off; inactive means mostly below about 32%
UCH37 inh: human UCH37 deubiquitinating enzyme inhibition | purified proteasome/UCH37, Ub-AMC cleavage fluorescence | AID 588478 | Q9Y5K5 | hit rate 0.33% among 330,000 | inhibition, % (test concentration not listed);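 active means mean inhibition over replicate wells above about 20%, limit read from the data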;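 further: 0% = compound-free wells with enzyme and 100% = wells lacking proteasome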
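assay system = human UCH37 enzyme supplied as purified proteasome complex | amount = proteasome at 0.15 nM in the dispensed enzyme solution | schedule = 30 min compound-proteasome preincubation then 25 min substrate reaction, room temperature | measured by = fluorescence, ex 355 nm, em 460 nm | benchmarks = no-proteasome wells (full inhibition) and compound-free wells (no inhibition)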
ATG4B inhibitor: inhibitors of human ATG4B cysteine protease | inhibition, % at 8.33 µM | hit rate 0.51% among 340,000 | Q9Y4P1 | ATG4B cleavage of LC3-PLA2, NBD-HPC fluorescence, 1 h; in the data active means inhibition above about 40%
Target sequence (Q9Y4P1 whole entry, looked up): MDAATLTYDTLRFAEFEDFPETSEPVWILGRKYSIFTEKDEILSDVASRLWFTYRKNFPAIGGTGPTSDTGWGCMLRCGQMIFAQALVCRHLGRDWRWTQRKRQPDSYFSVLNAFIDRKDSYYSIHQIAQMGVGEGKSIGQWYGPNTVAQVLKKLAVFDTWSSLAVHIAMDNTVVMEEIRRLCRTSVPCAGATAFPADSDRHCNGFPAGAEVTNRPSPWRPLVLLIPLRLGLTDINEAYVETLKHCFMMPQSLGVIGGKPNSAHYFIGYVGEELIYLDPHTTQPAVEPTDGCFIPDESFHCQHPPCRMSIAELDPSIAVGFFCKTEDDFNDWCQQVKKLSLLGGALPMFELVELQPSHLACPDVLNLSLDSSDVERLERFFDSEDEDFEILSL
NLRP3 yeast inh: blocks the NALP3 inflammasome reconstituted in yeast; Yeast reconstituted NLRP3/ASC/caspase-1, beta-gal luminescence, 24 h; inhibition, % at 10 µM; hit rate 0.39% among 330,000; AID 2825;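 active means inhibition of 50% or more; inactive means inhibition below 50%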;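 further: plate controls were induced DMSO wells for no effect and uninduced yeast grown without galactose for full effect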
ALR H2O2 inh: inhibitors of human sulfhydryl oxidase ALR | P55789 | purified ALR, DTT oxidation, H2O2 HRP-luminol luminescence | inhibition, % (test concentration not listed) | hit rate 3.8% among 290,000 | AID 485317;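 active means mean replicate inhibition above about 79%, with every replicate also reaching it, limit read from the data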
Target sequence (P55789 whole entry, looked up): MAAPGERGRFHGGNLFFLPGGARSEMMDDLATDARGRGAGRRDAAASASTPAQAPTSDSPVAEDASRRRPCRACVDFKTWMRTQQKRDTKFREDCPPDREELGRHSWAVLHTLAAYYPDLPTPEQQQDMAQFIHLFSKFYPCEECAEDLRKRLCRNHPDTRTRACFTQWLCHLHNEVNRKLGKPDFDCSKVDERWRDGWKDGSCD
Calb FLC: affects C. albicans growth with fluconazole; C. albicans CaCi-2 + fluconazole, Alamar Blue growth, 48 h; growth inhibition, % (test concentration not listed); hit rate 0.57% among 300,000;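 active means growth inhibition above about 58% in most replicates, limit read from the data, passing the limit was not always enough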;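 further: all wells also contain fluconazole at 8 µg/ml as a sub-toxic cotreatment; 0% = median of DMSO wells and 100% = median of geldanamycin control wells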
Active calls of the source: *. An excerpt weighted towards active compounds, which were near 4.8% of everything screened.

For COc1ccc(-c2nn(-c3ccccc3)cc2C=NNc2ccc(Cl)c(C(=O)O)c2)cc1OC the results were UCH37 inh -11.5.
`CC1CC(=N/N=C2/NC(=O)CS2)CC(C)(C)C1` (configuration not stated) gave UCH37 inh 1.1.
CN=c1scc(C)n1/N=C/c1cc(Br)c(O)c(OC)c1 was read as NALP1 yeast inh 22.5, ATG4B inhibitor -2.4, NLRP3 yeast inh 19.4, ALR H2O2 inh 99.0* and Calb FLC 16.0.
`Nn1nnc2ccccc21` gave NALP1 yeast inh 3.1, UCH37 inh 1.3, ATG4B inhibitor 1.9, NLRP3 yeast inh 22.5, ALR H2O2 inh 6.5 and Calb FLC -1.5.
For O=C(CN1CCCN(S(=O)(=O)c2ccc(Br)s2)CC1)Nc1ccc(Cl)cc1 the results were NALP1 yeast inh -2.6, UCH37 inh 2.8, ATG4B inhibitor -17.9, NLRP3 yeast inh 11.5, ALR H2O2 inh 91.1* and Calb FLC 0.9.
O=C(CSCc1cccc(Br)c1)NN=Cc1ccc2c(c1)OCO2 was read as UCH37 inh 2.6.
`Cc1ccccc1NS(=O)(=O)c1cccc2nonc12` gave NALP1 yeast inh 12.6, UCH37 inh 5.0, ATG4B inhibitor 6.8, NLRP3 yeast inh 13.8, ALR H2O2 inh 96.2* and Calb FLC 10.5.
Screening CCOc1ccccc1C=NNc1nc2ccccc2o1 returned UCH37 inh -3.6.
For CCc1ccc(NC(=O)c2ccccc2NC(=O)C2CCCO2)cc1 (configuration not stated) the results were NALP1 yeast inh 42.8*, UCH37 inh 0.8, ATG4B inhibitor -5.6, NLRP3 yeast inh -12.6, ALR H2O2 inh -10.8 and Calb FLC -4.1.
CC(C)Oc1ccc(C=NNC(=O)C(CSCc2ccccc2)NC(=O)c2ccc([N+](=O)[O-])cc2)cc1 (configuration not stated) was read as UCH37 inh 2.8.
`CN(Cc1ccccc1)C1=CC(=[N+]2CCCC2)CC(C)(C)C1` gave UCH37 inh 8.8, ATG4B inhibitor 29.9, NLRP3 yeast inh 9.3 and Calb FLC -23.4.
CCOC(=O)c1c(NC(=O)CCc2ccc(CC)o2)sc(C)c1C was read as NALP1 yeast inh 1.1, UCH37 inh -2.5, ATG4B inhibitor 3.3, NLRP3 yeast inh 11.0, ALR H2O2 inh 97.5* and Calb FLC -3.9.
`N#Cc1cnn(Cc2ccccc2)c1N=CN1CCOCC1` gave UCH37 inh -1.7.
CCOC(=O)c1c(CN2CCN(c3ccccc3)CC2)oc2ccc(O)cc12 was read as NALP1 yeast inh 23.3, UCH37 inh 4.7, ATG4B inhibitor -1.4, NLRP3 yeast inh 4.0, ALR H2O2 inh 71.1 and Calb FLC 8.4.
COc1ccc(NC(=O)CN2CCN(c3nc(-c4cccc(OC)c4)cs3)CC2)cc1 was read as NALP1 yeast inh 4.8, UCH37 inh 3.8, ATG4B inhibitor -14.2, NLRP3 yeast inh 12.6, ALR H2O2 inh 98.9* and Calb FLC 32.1.
CCC(=O)Nc1ccc(C(C)=NNC(=O)c2ccc(OC)cc2)cc1 was read as UCH37 inh -0.6.
Screening Cc1ccc(C(=O)c2c3ccccc3[n+]([O-])n2CCC(=O)O)cc1 returned UCH37 inh 0.9, ATG4B inhibitor -8.8, NLRP3 yeast inh -2.5 and ALR H2O2 inh 6.1.
COc1cccc(OC)c1C(=O)Nc1nc2ccc(S(C)(=O)=O)cc2s1 was read as NALP1 yeast inh 4.9, UCH37 inh -0.4, ATG4B inhibitor -11.2, NLRP3 yeast inh 6.0, ALR H2O2 inh -20.6 and Calb FLC -6.1.
Screening N#Cc1cc(-c2ccccc2)oc1NC(=O)c1ccccc1 returned NALP1 yeast inh 28.8, UCH37 inh 6.2, ATG4B inhibitor 2.9, NLRP3 yeast inh -9.1, ALR H2O2 inh 78.8* and Calb FLC 4.8.
For CC(NC(=O)C(=O)N1CCOCC1)C(c1cccs1)N1CCN(c2ccccc2)CC1 (configuration not stated) the results were NALP1 yeast inh -9.3, UCH37 inh -0.3, ATG4B inhibitor 5.9, NLRP3 yeast inh 10.7, ALR H2O2 inh 98.2* and Calb FLC 22.5.
Fc1ccc(-c2nc3cnccn3c2NC2CCCC2)cc1 was read as NALP1 yeast inh -11.2, UCH37 inh -324.9, ATG4B inhibitor 3.3, NLRP3 yeast inh 3.5, ALR H2O2 inh 99.3* and Calb FLC -22.7.
O=C(NNC(=S)Nc1ccc(Br)cc1)c1ccccc1 was read as NALP1 yeast inh 8.7, UCH37 inh 0.5, ATG4B inhibitor -1.4, NLRP3 yeast inh 15.6, ALR H2O2 inh 97.5* and Calb FLC 35.4.
CC(C)c1ccc(C=NNc2cc(N3CCOCC3)nc(N3CCOCC3)n2)cc1 was read as UCH37 inh 0.0.
For Cc1cc(NC2CCCCC2)nc(NCc2ccccc2)n1 the results were NALP1 yeast inh 62.1*, UCH37 inh 2.2, ATG4B inhibitor 8.7, NLRP3 yeast inh 28.9, ALR H2O2 inh -8.2 and Calb FLC 0.6.
`COc1ccc(NC(=O)/C(C#N)=C/c2ccc(Br)o2)cc1` gave NALP1 yeast inh 30.4, UCH37 inh 4.0, ATG4B inhibitor -5.6, NLRP3 yeast inh 33.1, ALR H2O2 inh -9.0 and Calb FLC -10.0.
For Cc1ccc(CSc2nc3c(c(SCC(=O)O)n2)CCCC3)cc1 the results were NALP1 yeast inh 13.3, UCH37 inh 2.5, ATG4B inhibitor -7.3, NLRP3 yeast inh 2.2, ALR H2O2 inh 97.0* and Calb FLC 2.6.
For COc1ccc(C=NNC(=O)c2cccnc2)cc1CN1CCc2ccccc2C1 the results were UCH37 inh 4.8.
Cc1ccc(NC(=O)CCCn2c(=S)[nH]c3ccsc3c2=O)cc1C was read as NALP1 yeast inh -21.6, UCH37 inh -5.3, ATG4B inhibitor -6.4, NLRP3 yeast inh 17.5, ALR H2O2 inh 84.2* and Calb FLC 35.7.
Screening Oc1cccc(NC(=S)N=Nc2c(O)[nH]c3ccc(Br)cc23)c1 returned NALP1 yeast inh 1.2, UCH37 inh 5.6, ATG4B inhibitor -4.5, NLRP3 yeast inh 19.7, ALR H2O2 inh 99.1* and Calb FLC 0.5.
`N=c1n(CCN2CCCCC2)c2ccccc2n1CC(O)c1cccc(Br)c1` (configuration not stated) gave NALP1 yeast inh 9.7, UCH37 inh 2.6, ATG4B inhibitor -3.1, NLRP3 yeast inh 17.8 and Calb FLC -3.5.
`COc1ccc(C=Nn2c(-c3cc(C)[nH]n3)n[nH]c2=S)cc1OC` gave UCH37 inh 6.5.
`Cc1ccc(Cn2cnc3c(cnn3C(C)(C)C)c2=O)cc1` gave NALP1 yeast inh 4.2, UCH37 inh -0.4, ATG4B inhibitor 0.9, NLRP3 yeast inh 17.8, ALR H2O2 inh -15.9 and Calb FLC -13.7.
`COC(=O)c1ccc(CSc2nc(C(F)(F)F)c3c(c2C#N)CCC3)o1` gave NALP1 yeast inh 4.8, UCH37 inh -0.8, ATG4B inhibitor 0.7, NLRP3 yeast inh 35.4, ALR H2O2 inh 98.0* and Calb FLC 12.9.
For Cc1cc(=O)[nH]c(NN=Cc2ccccc2C(F)(F)F)n1 the results were UCH37 inh -9.0.

Source: PubChem BioAssay
